SMILES strings stand for the structures. In all, about 370,000 compounds went through this assay and about 500 (0.14%) were called active. For the sample, actives were picked, then their nearest neighbours and some compounds at random. A number with no mark means an inactive call.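 Rule for the calls: active = inhibition above the mean of compounds falling within the control limits plus 3 SD of them (cut at about 14% in these data); inactive = the rest.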

In general, inhibition refers to the drop in the measured response relative to a control, in per cent.

Fibrinogen beta chain (Homo sapiens), sequence (P02675 whole entry, looked up): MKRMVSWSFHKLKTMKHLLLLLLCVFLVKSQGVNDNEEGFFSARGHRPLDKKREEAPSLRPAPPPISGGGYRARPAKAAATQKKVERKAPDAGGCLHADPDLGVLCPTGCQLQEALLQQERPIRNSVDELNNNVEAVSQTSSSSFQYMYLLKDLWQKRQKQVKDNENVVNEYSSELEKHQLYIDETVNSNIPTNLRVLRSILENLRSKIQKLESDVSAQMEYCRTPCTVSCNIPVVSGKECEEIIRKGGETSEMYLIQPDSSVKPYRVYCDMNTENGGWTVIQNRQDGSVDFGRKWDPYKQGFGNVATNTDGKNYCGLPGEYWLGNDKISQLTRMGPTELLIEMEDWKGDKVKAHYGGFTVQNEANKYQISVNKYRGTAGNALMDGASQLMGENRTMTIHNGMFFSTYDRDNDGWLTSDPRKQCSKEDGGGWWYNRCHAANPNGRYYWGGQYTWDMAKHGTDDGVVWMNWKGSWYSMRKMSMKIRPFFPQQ

This test addresses Fibrinogen beta chain (Homo sapiens) (UniProt P02675). Description: inhibitors of Tn7 peptide binding to fibrin DD(E), primary screen, biochemical, fluorescence polarization, human fibrin, Tn7 probe (AID 720508).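 Note: 0% = plate median of compound wells and 100% = 10 µM Aha-Tn7 peptide.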 The settings on record: FP displacement of FITC-Tn7 peptide from fibrin DD(E); at 8.3 µM; stronger effect = higher value; 0% = median of compound wells per plate. In outline:
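Measure: % inhibition scaled between sample-field median and high-control FP; Test system: human fibrin DD(E); Quantity: 2 µM final DD(E) protein; Doses: one dose, 8.3 µM nominal; Schedule: compound with protein 10 min, then 3 h after probe, room temperature; Detection: fluorescence polarization; Medium: Tris buffer with calcium and detergent, pH 7.8.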
For orientation: Fluorescence polarisation rises when a labelled molecule tumbles more slowly, as on binding a larger partner.
As to `CC(C)CCN1CCN=C1N(C)C`, the inhibition was -8.21%.

For the compound `CCOC(=O)C=Cc1ccc(C(=O)OCC)[nH]1`, the inhibition was -0.66%.

As to `COc1ccc(S(=O)(=O)N2CCOCC2)cc1NC(=O)CSc1nnc(NC2CC2)s1`, the inhibition was -0.34%.

Regarding `CC(C)CC(=O)c1c[nH]c(C(=O)NCc2ccccc2)c1`, the inhibition was -1.06%.

As for `CN(C)S(=O)(=O)c1ccc(N/C=C(\[N+](=O)[O-])S(=O)(=O)c2ccccc2)cc1`, the inhibition was -0.82%.

With `O=C(OCC(=O)N1CCN(C(=O)c2ccco2)CC1)c1ccccc1Cc1ccccc1`, the inhibition is -2.57%.

Regarding `COc1cc(OC)c(C(=S)N2CCCC2)cc1OC`, the inhibition was 2.99%.

For `COC(=O)[C@H](C(C)C)N1CCc2nnn(Cc3ccc(C)cc3)c2-c2ccccc2S1(=O)=O`, the inhibition is 5.12%.

Regarding `Cc1ccc(C)c(NS(=O)(=O)c2c(C)[nH]c(C)c2C(=O)N2CCCCC2)c1`, the inhibition was -9.23%.

As to `CC12CCC(C(=O)N(CCC#N)CCC#N)(CC1=O)C2(C)C` (stereo unspecified), the inhibition is 1.78%.

`Nc1nc(Br)c2ccccc2c1-c1ccc(F)cc1`: the inhibition was -1.53%.

For the compound `Cc1cccc(NC(=O)c2ccc(S(=O)(=O)N(C)CC3CCCO3)cc2)c1C` (stereo unspecified), the inhibition is -10%.

With `Cn1c(CC(=O)NNC(=O)c2ccccc2F)nc2ccccc21`, the inhibition was 14.2% (active).

For the compound `O=C(NCc1ccccc1)c1cccc(NC(=O)C2CCCCC2)c1`, the inhibition was 15.5% (active).

Take `Cc1nnc(SCC(=O)Nc2ncc3c(n2)CC(C)(C)CC3=O)s1`: the inhibition is 3.19%.

On to `COc1ccc(S(=O)(=O)N2CCN(C(C)C(=O)Nc3ccc(C(C)C)cc3)CC2)cc1` (stereo unspecified), for which the inhibition was 2.11%.

Regarding `COc1ccc(NC(=O)CN(C)C(=O)c2cccc(S(=O)(=O)N3CCN(c4ccccc4)CC3)c2)cc1`, the inhibition was -8.03%.

`COc1ccc(S(=O)(=O)c2c[nH]c(=S)[nH]c2=O)cc1Cl`: the inhibition was 14.8% (active).

As to `COc1ccccc1-c1sc2ccccc2c1C#CC1(O)CCCCC1`, the inhibition was 1.77%.

Consider `COc1ccc(N=C2C=CC(=O)O2)cc1`, for which the inhibition is -2.28%.

Take `COC(=O)CSc1snnc1-c1ccc(Cl)c(Cl)c1`: the inhibition is -4.58%.

Regarding `c1cc(-c2nn[nH]n2)ccc1CN1CCCCC1`, the inhibition was 14.4% (active).

Turning to `COc1cccc(N2CC(NC(=O)c3ccc4ccccc4c3)CC2=O)c1` (stereo unspecified), the inhibition is 6.86%.

Turning to `CCc1nc2c(OCc3ccc(F)c(F)c3)cccn2c1N(C)C(=O)c1ccco1`, the inhibition was 7.1%.

With `Cc1ccc(S(=O)(=O)N2CCC(C(=O)NCCC3=CCCCC3)CC2)cc1C`, the inhibition was 0.25%.

On to `O=S(=O)(NCC1CCCO1)c1cnc(Cl)c(Cl)c1` (stereo unspecified), for which the inhibition is 0.79%.

`COc1ccc(NC(=O)NNC(=O)COc2cc(C)c(Cl)c(C)c2)c(OC)c1`: the inhibition was -5.88%.

On to `O=C(c1c(Cl)cccc1Cl)N1CCN(c2cccc3[nH]ccc23)CC1`, for which the inhibition was 2.06%.

As for `CSC1=NC2(C)CCCCC2C12C=CC(=O)C=C2` (stereo unspecified), the inhibition is 6.72%.

Consider `OCCn1c(-c2ccccc2)csc1=Nc1ccccc1`, for which the inhibition is 5.44%.

On to `NNC(=O)CNC(c1ccccc1)c1cc(Cl)ccc1NC(=O)c1ccccc1` (stereo unspecified), for which the inhibition was 2.82%.

For the compound `COCCNC(=O)CSc1nc2c(n1-c1ccccc1)CCCC2`, the inhibition was -3.74%.

As for `CC(C)[C@H](NC(=O)N1CCn2c1nc1ccccc12)C(=O)NCc1ccc2c(c1)OCO2`, the inhibition was 1.52%.

Regarding `O=C(COC(=O)c1ccc(N2CCCC2=O)cc1)c1ccc(OC(F)F)cc1`, the inhibition was -9.52%.

In the case of `O=C(COC(=O)/C=C/c1ccc(OC(F)F)cc1)NC1CCCCC1`, the inhibition is 13.9% (active).

Turning to `CC(C)CNC(=O)COC(=O)/C=C/c1ccccc1[N+](=O)[O-]`, the inhibition was 2.51%.

As to `Cc1cc2nc3c(=O)[nH]c(=O)nc-3n(C[C@H](O)[C@H](O)[C@H](O)CO)c2cc1C`, the inhibition was 24.1% (active).

Turning to `COC(=O)CNC(=O)C(CCSC)NC(C)=O` (stereo unspecified), the inhibition was 3.11%.

`COc1ccccc1C(=O)N1CCN=C1SCc1cccnc1`: the inhibition is 3.49%.

Consider `C=CCn1c(COc2ccc(F)cc2)nnc1SCC(=O)Nc1cccc(S(N)(=O)=O)c1`, for which the inhibition was 2.08%.

Consider `Cc1cc2occ(CC(=O)NNC(=O)c3ccccc3F)c2cc1C`, for which the inhibition is -1.71%.

`CCC(c1ccc(NC(=O)OC(C)(C)C)cc1)c1cc(OC)cc(OC)c1` (stereo unspecified): the inhibition was -0.44%.

Regarding `CN1CCc2ccccc2C1Cc1ccccc1NC(=O)c1sc2ccccc2c1Cl` (stereo unspecified), the inhibition was -2.71%.

On to `CCN(CC)C(=O)CSC(Nc1cccc(F)c1)=C(C#N)C#N`, for which the inhibition is 2.96%.

As for `O=C(NC1CCCCN(Cc2cccc(C(F)(F)F)c2)C1=O)c1ccccc1I` (stereo unspecified), the inhibition was 2.66%.

As to `O=C(CSc1nncn1-c1cccnc1)N1CCOCC1`, the inhibition was -3.73%.

Turning to `Cc1cc(C)c2cc(CN(Cc3cccs3)Cc3nnnn3CC3CCCO3)c(=O)[nH]c2c1` (stereo unspecified), the inhibition is -1.42%.

With `O=C(Cn1cnc2ccccc2c1=O)NNC(=O)c1ccccc1F`, the inhibition is -3.62%.

As to `CCn1c(C)nc2c1C(=O)c1ccccc1C2=O`, the inhibition was -6.92%.

As to `N#Cc1nc(Cc2cccc3ccccc23)oc1NCc1ccc2c(c1)OCO2`, the inhibition was 4.95%.

For the compound `COc1cc(C(=S)NC2CCCCC2)ccc1O`, the inhibition was 2.78%.

Take `Cc1ccc(S(=O)(=O)CC(=O)Nc2sc(C)c(C)c2C(N)=O)cc1`: the inhibition is -0.13%.

Consider `OC(c1ccccc1)c1nc(-c2cnc3ccccc3c2)cs1` (stereo unspecified), for which the inhibition is 15.7% (active).

For `COc1ccc(N=Nc2c(-c3ccc(OC)cc3)[nH]oc2=O)cc1`, the inhibition is 25.7% (active).

Turning to `C[C@H](CO)N1C[C@H](C)[C@@H](CN(C)S(=O)(=O)c2ccc(F)cc2)Oc2ccc(NC(=O)CCC(F)(F)F)cc2C1=O`, the inhibition was -0.61%.

For `COc1cc2nc(CN(C)Cc3ccc(F)cc3)[nH]c(=O)c2cc1OC`, the inhibition is -5.44%.

`O=C(Nc1ccon1)c1sc2ccccc2c1Cl`: the inhibition is 15.2% (active).

`C=C(C)C#CC(Cc1ccccc1)N(CC1CC1)/C(N)=N/C(=O)OCc1ccccc1` (stereo unspecified): the inhibition was 1.85%.

Turning to `CN1C(=O)c2cccc3c(N)ccc(c23)C1=O`, the inhibition was 24.4% (active).

On to `O=C(NCCCN1CCCCC1)C1CCCN(c2ncnc3c2nc2n3CCCCC2)C1` (stereo unspecified), for which the inhibition was -0.83%.

Regarding `COC(=O)[C@]12CCCCC=C1N(Cc1ccco1)C(=O)[C@H](CC(=O)NCC1CCCCC1)C2`, the inhibition was 6.36%.

Take `O=S1(=O)c2c(cccc2N2CC[C@H](O)C2)O[C@@H]2CCN1C2`: the inhibition was 4.53%.

With `Cc1ccc(CN2CCN(Cc3ccc(OCCO)cc3)CC2CCO)o1` (stereo unspecified), the inhibition was 7.01%.

Turning to `COc1ccc(S(=O)(=O)N(C)CC(=O)N2CCCC2)cc1Cl`, the inhibition was -5.85%.

As to `COc1ccc(-c2csc(C(O)c3cccc(Cl)c3)n2)cn1` (stereo unspecified), the inhibition was -9.22%.

With `CC(=O)Nc1ccc(CN2CCN(Cc3ccc(F)c(F)c3)C(CCO)C2)cc1` (stereo unspecified), the inhibition was 0.97%.

As for `COCc1cc(=O)n2[nH]c(C)c(-c3ccccc3)c2n1`, the inhibition is -2.38%.

Take `COc1cc(OC)cc(C(=O)NCC(=O)OCc2csc(-c3ccccc3)n2)c1`: the inhibition is 1.99%.

With `CCc1nn(-c2cc(Oc3cccc4ccccc34)nc(-c3ccccc3)n2)c(N)c1C#N`, the inhibition is 4.4%.

As for `Cc1nn(C)c(C)c1S(=O)(=O)N1CCc2ccccc21`, the inhibition was -4.06%.

Turning to `CSCCNC(=O)c1ccc2nc(Cc3ccccc3F)oc2c1`, the inhibition was -0.81%.

As for `CC(C)=CCCC1(C)C=Cc2c(ccc3c2[nH]c2cc(O)c(C)cc23)O1` (stereo unspecified), the inhibition is -5.67%.

Regarding `Cc1ccc(OCc2nc(C#N)c(N3CCCC3)o2)cc1`, the inhibition is 0.61%.

As for `O=S(=O)(c1ccc(-c2ccno2)s1)N1CCCCC1`, the inhibition is -8.93%.

Turning to `CCC(=O)N1CCN=C1SCc1ccc(F)cc1`, the inhibition is 1.78%.

Take `CC[C@@H]1CCCCc2ccccc2[C@@H](C(=O)C[C@H](O)CC(C)=O)OC1=O`: the inhibition was 1.6%.

In the case of `CCC(=O)Nc1cccc(C2=NOC3(C2)C[C@@H](C(N)=O)N(C(=O)c2cc([N+](=O)[O-])cc([N+](=O)[O-])c2C)C3)c1` (stereo partly specified), the inhibition is -4.25%.

Regarding `Oc1ccc2ccc3cccc[n+]3c2c1`, the inhibition was 62.8% (active).

Take `CC(C)(C)OC(=O)N1CCC(C(=O)Nc2cccc(C(=O)NCCc3ccccc3)c2)CC1`: the inhibition was -2.62%.

With `Cc1ccccc1-c1csc(C(O)c2cccc(Cl)c2)n1` (stereo unspecified), the inhibition was -0.35%.

With `Cc1cc(Nc2cccc(F)c2)n2ncnc2n1`, the inhibition is -2.61%.

On to `Cc1cc(C(=O)OC(C)C(=O)NC2CCCCC2C)c(C)o1` (stereo unspecified), for which the inhibition was -2.98%.

Take `COc1ccccc1/C=C/C(=O)OCC(=O)NC1CCCCCC1`: the inhibition is 8.08%.

Regarding `COc1ccc(C(=O)N(C)Cc2ccc(OC)c(OC)c2OC)cc1S(=O)(=O)N1CCOCC1`, the inhibition is -8.78%.

For the compound `Cc1c(C(=O)O)nnn1-c1nonc1N`, the inhibition is 1.32%.

Turning to `Cc1cc(=O)[nH]c2nnnn12`, the inhibition was -1.23%.

`CN(C)CCNC(=O)C(C(=O)c1ccccc1)n1ccccc1=O` (stereo unspecified): the inhibition was 8.86%.

Turning to `COc1ccc(-n2c(SCC(=O)Nc3sc4c(c3C#N)CCCC4)nnc2-c2ccc(O)cc2)cc1`, the inhibition is -4.29%.

Consider `Cc1ccc(NC(=O)CN(C)C(=O)c2ccc(Cl)c(S(=O)(=O)NCc3ccco3)c2)cc1`, for which the inhibition is -3.83%.

Regarding `Cn1c(=O)[nH]c(=O)c2c1nc(CN1CCN(c3ccccc3F)CC1)n2CCc1ccccc1`, the inhibition is 6.89%.

Turning to `N#CCCN1CCN(S(=O)(=O)c2ccc(S(=O)(=O)N3CCCC3)cc2)CC1`, the inhibition was 3.06%.

For the origin of these results see PubChem BioAssay AID720508 (The Scripps Research Institute Molecular Screening Center, 2013).
